Peptide text beside a SMILES is read from it.
Assays:
[1] = target: T1, Neuronal acetylcholine receptor subunit alpha-10 (Homo sapiens, UniProt Q9GZZ6); test: Antagonist activity at human alpha10 nAChR expressed in Xenopus laevis oocytes assessed as inhibition of Ach-induced response at -70 mV holding potential measured after 5 mins by two electrode voltage-clamp electrophysiology method; format: cell-based, Oocyte
Method in brief: (§1)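 TEVC at −70 mV after 1–4 days, perfusion ~3 mL/min, saline pH 7.4 with BSA. ACh 3 mM for α10, 100 μM for α7. α7 pulses 500 ms, α10 1 s, every 60 s. Peptide perfused up to 1 μM, static 5-min bath above.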

[2] = target: T2, Neuronal acetylcholine receptor subunit alpha-7 (Homo sapiens, UniProt P36544); test: (§2) Antagonist activity at human alpha7 nAChR expressed in Xenopus laevis oocytes assessed as inhibition of Ach-induced response by measuring residual activity at 10 uM at -70 mV holding potential measured after 5 mins by two electrode voltage-clamp electrophysiology method relative to control; format: cell-based; settings: Oocyte
T2 sequence (P36544 whole entry): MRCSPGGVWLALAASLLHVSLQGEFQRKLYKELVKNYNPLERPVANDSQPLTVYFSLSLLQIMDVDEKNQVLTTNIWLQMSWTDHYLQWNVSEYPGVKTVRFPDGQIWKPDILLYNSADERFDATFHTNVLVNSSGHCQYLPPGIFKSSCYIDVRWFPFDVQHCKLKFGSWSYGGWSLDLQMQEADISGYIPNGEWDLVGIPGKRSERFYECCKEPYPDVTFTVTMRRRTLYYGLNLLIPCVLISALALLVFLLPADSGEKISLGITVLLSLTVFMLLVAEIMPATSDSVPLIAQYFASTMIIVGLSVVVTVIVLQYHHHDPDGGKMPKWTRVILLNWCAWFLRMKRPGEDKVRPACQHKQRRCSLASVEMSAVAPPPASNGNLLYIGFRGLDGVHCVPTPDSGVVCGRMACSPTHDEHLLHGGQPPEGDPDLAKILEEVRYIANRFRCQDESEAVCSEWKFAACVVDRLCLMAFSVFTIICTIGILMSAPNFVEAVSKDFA
Method in brief: (§3)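 Single-point test at 10 μM peptide, applied for 5 min in a static bath to oocytes under TEVC at −70 mV. ACh 100 μM (α7, α9, α9α10) or 3 mM (α10), pulsed every 60 s. The ACh response was normalized to the response after a 5-min bath application of control saline.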

[3] = target: T1, Neuronal acetylcholine receptor subunit alpha-10; test: Antagonist activity at human alpha10 nAChR expressed in Xenopus laevis oocytes assessed as inhibition of Ach-induced response by measuring residual activity at 10 uM at -70 mV holding potential measured after 5 mins by two electrode voltage-clamp electrophysiology method relative to control; format: cell-based; settings: Oocyte; method in brief: as §3
[4] = target: T3, Neuronal acetylcholine receptor subunit alpha-9 (Homo sapiens, UniProt Q9UGM1); test: Antagonist activity at human alpha9 nAChR expressed in Xenopus laevis oocytes assessed as inhibition of Ach-induced response by measuring residual activity at 10 uM at -70 mV holding potential measured after 5 mins by two electrode voltage-clamp electrophysiology method relative to control; format: cell-based; settings: Oocyte; method in brief: as §3
T3 sequence (Q9UGM1 whole entry): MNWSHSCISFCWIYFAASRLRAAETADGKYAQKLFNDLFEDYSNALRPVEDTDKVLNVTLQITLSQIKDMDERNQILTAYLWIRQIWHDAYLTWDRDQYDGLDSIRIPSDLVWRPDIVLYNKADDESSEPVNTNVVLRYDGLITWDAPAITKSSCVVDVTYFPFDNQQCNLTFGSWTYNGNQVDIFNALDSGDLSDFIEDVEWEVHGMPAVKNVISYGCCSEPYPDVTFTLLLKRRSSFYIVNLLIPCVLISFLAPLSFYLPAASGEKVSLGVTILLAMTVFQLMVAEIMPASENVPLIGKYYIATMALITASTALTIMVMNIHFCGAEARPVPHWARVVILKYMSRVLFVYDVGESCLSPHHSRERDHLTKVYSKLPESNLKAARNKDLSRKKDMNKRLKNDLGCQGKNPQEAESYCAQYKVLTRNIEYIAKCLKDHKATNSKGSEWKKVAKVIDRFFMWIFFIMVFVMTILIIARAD

Homo sapiens [5] = organism: Homo sapiens; test: (§4) Selectivity index, ratio of IC50 for antagonist activity at human alpha9 nAChR expressed in Xenopus laevis oocytes assessed as inhibition of Ach-induced response to IC50 for antagonist activity at human alpha3beta2 nAChR expressed in Xenopus laevis oocytes assessed as inhibition of Ach-induced response; format: cell-based
[6] = target: T2, Neuronal acetylcholine receptor subunit alpha-7; test: Antagonist activity at human alpha7 nAChR expressed in Xenopus laevis oocytes assessed as inhibition of Ach-induced response at -70 mV holding potential measured after 5 mins by two electrode voltage-clamp electrophysiology method; format: cell-based, Oocyte; method in brief: as §1
Homo sapiens [7] = organism: Homo sapiens; test: as §4, with “alpha7” for “alpha9”; format: cell-based
Homo sapiens [8] = organism: Homo sapiens; test: as §4, with “alpha10” for “alpha9”; format: cell-based
Homo sapiens [9] = organism: Homo sapiens; test: as §4, with “alpha9alpha10” for “alpha9”; format: cell-based
[10] = target: T3, Neuronal acetylcholine receptor subunit alpha-9; test: Antagonist activity at human alpha9 nAChR expressed in Xenopus laevis oocytes assessed as inhibition of Ach-induced response at -70 mV holding potential measured after 5 mins by two electrode voltage-clamp electrophysiology method; format: cell-based, Oocyte
Method in brief: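 Human α9 or α9α10 cRNA in stage IV–V oocytes kept at 16 °C; α9-only oocytes incubated with 5 mM choline. TEVC at −70 mV, 1–4 days post-injection. 1 s pulses of 100 μM ACh every 60 s until responses were stable. Peptide perfused (≤1 μM) and responses normalized to the mean of three control responses. Above 1 μM, 5-min static bath normalized to a 5-min control-saline bath.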

[11] = target: T4, Neuronal acetylcholine receptor; alpha9/alpha10 (Homo sapiens) (UniProt Q9UGM1+Q9GZZ6); test: (§5) Antagonist activity at human alpha9alpha10 nAChR expressed in Xenopus laevis oocytes assessed as inhibition of Ach-induced response by measuring residual activity at 10 uM at -70 mV holding potential measured after 5 mins by two electrode voltage-clamp electrophysiology method relative to control; format: cell-based; settings: Oocyte; method in brief: as §3
[12] = target: Neuronal acetylcholine receptor; alpha3/beta2 (Homo sapiens, UniProt P17787+P32297); test: Antagonist activity at human alpha3beta2 nAChR expressed in Xenopus laevis oocytes assessed as inhibition of Ach-induced response at -70 mV holding potential measured after 5 mins by two electrode voltage-clamp electrophysiology method; format: cell-based, Oocyte
Sequence of Neuronal acetylcholine receptor; alpha3/beta2 (P17787 whole entry, the tested form may be a part): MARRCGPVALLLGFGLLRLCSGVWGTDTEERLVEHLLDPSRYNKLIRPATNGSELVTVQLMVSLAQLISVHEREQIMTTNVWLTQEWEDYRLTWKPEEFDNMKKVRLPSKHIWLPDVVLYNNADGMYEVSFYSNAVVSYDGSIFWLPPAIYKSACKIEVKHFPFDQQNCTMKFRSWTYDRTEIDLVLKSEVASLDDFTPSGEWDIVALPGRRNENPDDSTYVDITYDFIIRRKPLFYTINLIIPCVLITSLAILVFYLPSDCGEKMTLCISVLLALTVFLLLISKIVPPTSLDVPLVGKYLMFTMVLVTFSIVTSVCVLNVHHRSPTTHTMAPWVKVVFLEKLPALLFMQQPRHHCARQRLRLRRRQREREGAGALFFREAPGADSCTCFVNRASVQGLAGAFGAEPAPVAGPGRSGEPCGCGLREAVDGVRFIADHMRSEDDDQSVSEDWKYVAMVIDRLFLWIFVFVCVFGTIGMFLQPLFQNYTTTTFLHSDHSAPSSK
Sequence of Neuronal acetylcholine receptor; alpha3/beta2 (P32297 whole entry, the tested form may be a part): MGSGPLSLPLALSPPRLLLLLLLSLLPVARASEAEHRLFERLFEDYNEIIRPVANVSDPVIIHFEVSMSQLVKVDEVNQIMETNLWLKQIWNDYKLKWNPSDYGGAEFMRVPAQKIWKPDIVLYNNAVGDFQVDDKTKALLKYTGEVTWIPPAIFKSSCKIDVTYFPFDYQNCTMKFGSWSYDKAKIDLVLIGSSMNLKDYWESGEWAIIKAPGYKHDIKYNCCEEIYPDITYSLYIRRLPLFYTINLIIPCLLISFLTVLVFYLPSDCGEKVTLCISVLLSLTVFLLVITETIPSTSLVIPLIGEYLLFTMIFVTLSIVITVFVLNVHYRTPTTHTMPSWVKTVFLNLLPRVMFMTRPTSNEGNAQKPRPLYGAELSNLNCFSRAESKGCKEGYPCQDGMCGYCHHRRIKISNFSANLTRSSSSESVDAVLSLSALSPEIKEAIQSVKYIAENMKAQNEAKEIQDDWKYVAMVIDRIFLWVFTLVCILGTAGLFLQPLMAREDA
Method in brief: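 Oocytes expressing human α3β2 nAChRs were clamped at −70 mV by TEVC 1–4 days after cRNA injection and gravity-perfused with HEPES-buffered saline, pH 7.4. ACh was pulsed every 60 s until responses were stable. Peptide was perfused up to 1 μM, or given as a 5-min static bath above 1 μM. Responses were normalized to control ACh responses.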

[13] = target: Neuronal acetylcholine receptor; alpha9/alpha10 (Homo sapiens, UniProt Q9GZZ6+Q9UGM1); test: Antagonist activity at human alpha9alpha10 nAChR expressed in Xenopus laevis oocytes assessed as inhibition of Ach-induced response at -70 mV holding potential measured after 5 mins by two electrode voltage-clamp electrophysiology method; format: cell-based, Oocyte
Sequence of Neuronal acetylcholine receptor; alpha9/alpha10 (Q9UGM1 whole entry): as the sequence (Q9UGM1 whole entry) above
Sequence of Neuronal acetylcholine receptor; alpha9/alpha10 (Q9GZZ6 whole entry): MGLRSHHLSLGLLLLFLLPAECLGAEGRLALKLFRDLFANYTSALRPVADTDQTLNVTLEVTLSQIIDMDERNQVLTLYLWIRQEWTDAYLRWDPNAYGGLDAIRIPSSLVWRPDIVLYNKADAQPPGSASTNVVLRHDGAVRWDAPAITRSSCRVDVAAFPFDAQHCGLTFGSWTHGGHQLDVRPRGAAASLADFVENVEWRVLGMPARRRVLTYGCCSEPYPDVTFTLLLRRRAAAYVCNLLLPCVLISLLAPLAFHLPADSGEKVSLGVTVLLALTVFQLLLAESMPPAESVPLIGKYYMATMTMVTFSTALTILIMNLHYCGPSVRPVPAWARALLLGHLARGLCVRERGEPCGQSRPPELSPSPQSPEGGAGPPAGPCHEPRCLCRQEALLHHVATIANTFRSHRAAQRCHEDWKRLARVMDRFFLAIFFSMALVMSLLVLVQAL

[14] = target: T4, Neuronal acetylcholine receptor; alpha9/alpha10 (Homo sapiens); test: as §5, with “assessed as” for “by measuring”, “potential preincubated for 5 mins followed by peptide washout and” for “potential”, “15” for “5”, “(reference value: 3 +/- 2%)” for “relative to control”; format: cell-based; settings: Oocyte
Method in brief: (§6)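 Recovery of ACh-evoked responses was then followed during peptide washout for 15 min. Values are given as percent of control responses.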

[15] = target: T2, Neuronal acetylcholine receptor subunit alpha-7; test: as §2, with “assessed as” for “by measuring”, “potential preincubated for 5 mins followed by peptide washout and” for “potential”, “15” for “5”, “(reference value: 30 +/- 9%)” for “relative to control”; format: cell-based; settings: Oocyte; method in brief: as §6
[16] = target: T4, Neuronal acetylcholine receptor; alpha9/alpha10 (Homo sapiens); test: as §5, with “assessed as” for “by measuring”, “potential preincubated for 5 mins followed by peptide washout and” for “potential”, “15” for “5”, “(reference value: 0.5%)” for “relative to control”; format: cell-based; settings: Oocyte, filed as antagonist; method in brief: as §6
[17] = target: T2, Neuronal acetylcholine receptor subunit alpha-7; test: as §2, with “assessed as” for “by measuring”, “potential preincubated for 5 mins followed by peptide washout and” for “potential”, “15” for “5”, “(reference value: 0.5 +/- 0.2%)” for “relative to control”; format: cell-based; settings: Oocyte; method in brief: as §6

T1 sequence (Q9GZZ6 whole entry, the tested form may be a part): as the sequence (Q9GZZ6 whole entry) above

Structure (SMILES)	IC50 [6] [nM]	IC50 [13] [nM]	Activity ([2]; filed as antagonist) [%]	Activity ([11]; filed as antagonist) [%]	further results
CC[C@H](C)[C@H](NC(=O)[C@H](CCC(=O)O)NC(=O)[C@@H]1CCCN1C(=O)[C@H](Cc1c[nH]cn1)NC(=O)[C@H](CC(=O)O)NC(=O)[C@@H](NC(=O)[C@H](CC(N)=O)NC(=O)[C@H](CS)NC(=O)[C@H](C)NC(=O)[C@@H]1CCCN1C(=O)[C@H](Cc1c[nH]cn1)NC(=O)[C@H](CO)NC(=O)[C@H](CS)NC(=O)[C@H](CS)NC(=O)CN)C(C)C)C(=O)N[C@@H](CS)C(=O)O	> 10000	> 10000	–	–	IC50 [1]: > 10000 nM; Activity [2]: 81%; Activity [3]: 74%; Activity [4]: 91%; Ratio IC50 (Homo sapiens [5]): > 400; Ratio IC50 (Homo sapiens [7]): > 400; Ratio IC50 (Homo sapiens [8]): > 400; Ratio IC50 (Homo sapiens [9]): > 400; IC50 [10]: > 10000 nM; Activity [11]: 103%; IC50 [12]: 25.4 nM
C[C@H](NC(=O)[C@H](CCCNC(=N)N)NC(=O)[C@H](CCCNC(=N)N)NC(=O)[C@H](Cc1c[nH]cn1)NC(=O)[C@H](CO)NC(=O)[C@H](CCCCN)NC(=O)[C@H](CS)NC(=O)[C@H](C)NC(=O)[C@@H]1CCCN1C(=O)[C@H](Cc1c[nH]cn1)NC(=O)[C@H](CO)NC(=O)[C@H](CS)NC(=O)[C@H](CS)NC(=O)CN)C(=O)N[C@@H](CCCNC(=N)N)C(=O)N[C@@H](CS)C(=O)O (H-GCCSHPACKSHRRARC-OH)	1890	133	13	0.7	–
C[C@H](NC(=O)[C@H](CCCNC(=N)N)NC(=O)[C@H](CCCNC(=N)N)NC(=O)[C@H](Cc1c[nH]cn1)NC(=O)[C@H](CO)NC(=O)[C@H](CS)NC(=O)[C@H](C)NC(=O)[C@@H]1CCCN1C(=O)[C@H](Cc1c[nH]cn1)NC(=O)[C@H](CO)NC(=O)[C@H](CS)NC(=O)[C@H](CS)NC(=O)CN)C(=O)N[C@@H](CCCNC(=N)N)C(=O)N[C@@H](CO)C(=O)N[C@@H](CS)C(=O)O (H-GCCSHPACSHRRARSC-OH)	10100	1290	46	6	–
C[C@H](NC(=O)[C@H](CCCNC(=N)N)NC(=O)[C@H](CCCNC(=N)N)NC(=O)[C@@H]1CCCN1C(=O)[C@H](CO)NC(=O)[C@H](CS)NC(=O)[C@H](C)NC(=O)[C@@H]1CCCN1C(=O)[C@H](Cc1c[nH]cn1)NC(=O)[C@H](CO)NC(=O)[C@H](CS)NC(=O)[C@H](CS)NC(=O)CN)C(=O)N[C@@H](CCCNC(=N)N)C(=O)N[C@@H](CO)C(=O)N[C@@H](CS)C(=O)O (H-GCCSHPACSPRRARSC-OH)	2120	1120	16	10	Activity [14]: 99%; Activity [15]: 97%
C[C@H](NC(=O)[C@H](CCCNC(=N)N)NC(=O)[C@H](CO)NC(=O)[C@@H]1CCCN1C(=O)[C@H](CO)NC(=O)[C@H](CS)NC(=O)[C@H](C)NC(=O)[C@@H]1CCCN1C(=O)[C@H](Cc1c[nH]cn1)NC(=O)[C@H](CO)NC(=O)[C@H](CS)NC(=O)[C@H](CS)NC(=O)CN)C(=O)N[C@@H](CO)C(=O)N[C@@H](CO)C(=O)N[C@@H](CS)C(=O)O (H-GCCSHPACSPSRASSC-OH)	> 10000	–	–	–	–
C[C@H](NC(=O)[C@H](CCCNC(=N)N)NC(=O)[C@H](CCCNC(=N)N)NC(=O)[C@H](CCCNC(=N)N)NC(=O)[C@H](CO)NC(=O)[C@H](CS)NC(=O)[C@H](C)NC(=O)[C@@H]1CCCN1C(=O)[C@H](Cc1c[nH]cn1)NC(=O)[C@H](CO)NC(=O)[C@H](CS)NC(=O)[C@H](CS)NC(=O)CN)C(=O)N[C@@H](CCCNC(=N)N)C(=O)N[C@@H](CO)C(=O)N[C@@H](CS)C(=O)O (H-GCCSHPACSRRRARSC-OH)	177	98.1	1.4	1	Activity [16]: 21%; Activity [17]: 99%
C[C@H](NC(=O)[C@H](CCCNC(=N)N)NC(=O)[C@H](CO)NC(=O)[C@H](CCCNC(=N)N)NC(=O)[C@H](CO)NC(=O)[C@H](CS)NC(=O)[C@H](C)NC(=O)[C@@H]1CCCN1C(=O)[C@H](Cc1c[nH]cn1)NC(=O)[C@H](CO)NC(=O)[C@H](CS)NC(=O)[C@H](CS)NC(=O)CN)C(=O)N[C@@H](CO)C(=O)N[C@@H](CO)C(=O)N[C@@H](CS)C(=O)O (H-GCCSHPACSRSRASSC-OH)	5400	> 10000	–	–	–
